PglD inh: PglD (C. jejuni) enzyme inhibition; inhibition, % at 12.5 µM; actives 0.098% (n = 360,000); purified PglD enzyme, DTNB colorimetric CoA detection; in the data active = inhibition above about 16%, passing the limit was not always enough; inconclusive = no clear call, values can overlap the other calls
E-selectin induc: induces E-selectin expression in human endothelial cells; actives 0.37% (n = 260,000); activation, % at 7.58 µM; HUVEC E-selectin immunofluorescence imaging; normalized: neutral wells 0, TNF-alpha wells 100; AID 686992;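 active = mean E-selectin-positive cell signal at least 10% of the positive control, reached in at least 60% of replicates, without over 20% cell loss; inconclusive = no rule given, readout overlaps actives, possibly toxicity-flagged; inactive = the rest, including those meeting only one limit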
Target sequence (P16581 whole entry, looked up): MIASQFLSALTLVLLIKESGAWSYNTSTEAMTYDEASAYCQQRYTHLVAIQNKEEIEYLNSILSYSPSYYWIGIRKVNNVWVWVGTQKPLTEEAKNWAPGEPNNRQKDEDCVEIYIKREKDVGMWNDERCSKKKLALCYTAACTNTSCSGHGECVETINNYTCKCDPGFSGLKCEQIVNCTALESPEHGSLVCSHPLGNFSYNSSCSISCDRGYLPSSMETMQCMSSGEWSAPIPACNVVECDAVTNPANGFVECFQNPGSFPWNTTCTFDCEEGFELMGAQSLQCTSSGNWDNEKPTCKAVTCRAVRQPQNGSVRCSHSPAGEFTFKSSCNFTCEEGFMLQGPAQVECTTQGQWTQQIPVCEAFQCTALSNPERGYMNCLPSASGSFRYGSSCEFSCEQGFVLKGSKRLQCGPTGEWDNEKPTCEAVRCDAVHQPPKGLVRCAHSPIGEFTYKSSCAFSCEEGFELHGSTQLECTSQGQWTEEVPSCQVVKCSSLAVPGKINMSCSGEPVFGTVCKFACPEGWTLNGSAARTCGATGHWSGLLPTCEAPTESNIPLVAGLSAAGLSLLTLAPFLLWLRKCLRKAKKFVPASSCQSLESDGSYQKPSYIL
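System: HUVEC / Compound: single concentration / Signal: immunofluorescence imaging / Read-out: percent E-selectin-positive cells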
XiGFP reactiv: reactivates the inactive X chromosome in mouse fibroblasts. XiGFP mouse fibroblasts, % GFP-positive cells imaging, 3 d; cells co-treated with 5-aza-dC sensitizer; scaled so ellipticine positive control = 100%. activation, % at 7.58 µM. actives 0.055% (n = 360,000). AID 743238;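 active = mean normalized replicate activation at least 10% and every replicate at or above 10%; inconclusive = only one of the two criteria met; inactive = mean below 10% and not all replicates reach 10%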;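 note: 0% = median of on-plate neutral control wells and 100% = ellipticine 6 µM median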
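System: XiGFP fibroblasts, SV40-immortalized. Medium: DMEM plus 5-aza-dC sensitizer. Doses: single point. Timing: 3 d treatment, 15 min room-temperature fixation. Control set: ellipticine 6 µM.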
C2C12 statin: suppression of simvastatin myotoxicity; rescue of ATP level, % at 7.49 µM; actives 0.78% (n = 330,000); C2C12 myotubes + simvastatin, ATP luminescence, 48 h; scaled: DMSO 0, geranylgeraniol control 100;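 active = mean ATP rescue above about 67%, or every replicate alone reaching that limit, limit read from the data, passing the limit was not always enough; inconclusive = no clear call, values can overlap the other calls; inactive = mean under the limit and some replicate under it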;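 note: myotubes were challenged with 10 µM simvastatin during compound exposure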
FGF22 binding: FGF22 (human) thermal shift binding | Q9HCT0 | recombinant FGF22 thermal shift, SYPRO orange fluorescence; percent of sucrose octasulfate shift, DMSO zero | activity (Tm shift, normalised), % at 9.99 µM | actives 1.5% (n = 340,000) | AID 651658;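 active = mean Tm shift, scaled 0 neutral to 100 positive control, at about 1.3% or above, every replicate too, limit read from the data; inconclusive = no clear call, values can overlap the other calls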
DENV2 CPE: inhibitors of DENV2 cytopathic effect | DENV2-infected cells, cytopathic effect rescue, plate reader | CPE inhibition, % at 9.99 µM | actives 1.7% (n = 350,000); in the data active = CPE inhibition above about 20%, passing the limit was not always enough; inconclusive = no clear call, values can overlap the other calls; tested in BHK-21 cells;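 note: 0% = median of neutral control wells and 100% = median of positive control wells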
* hit, by the source's call; ? = inconclusive; / = no result shown; ! = not active in a repeat. Most compounds without a hit are left out; they make up all but 3.3% or so of the library.

SMILES	PglD inh	E-selectin induc	XiGFP reactiv	C2C12 statin	FGF22 binding	DENV2 CPE
C[C@@H]1CN([C@@H](C)CO)C(=O)Cc2cc(NS(=O)(=O)c3ccc(F)cc3)ccc2O[C@H]1CN(C)C(=O)NC1CCCCC1	9	0	0	3	0	?
Cc1ccc(NS(=O)(=O)c2ccc(C(=O)NCCCN3CCCC3=O)cc2)cc1	0	0	0	5	0	103*
O=C(NCc1nnc(SCC(=O)N2CCN(c3ccccc3)CC2)o1)c1ccco1	-3	/	/	93*	/	/
C[C@H](CO)N1C[C@H](C)[C@@H](CN(C)S(=O)(=O)c2ccccc2)Oc2ccc(NC(=O)CCN3CCOCC3)cc2CC1=O	3	-3	0	6	0	7
O=C(CCS(=O)(=O)c1ccccc1)Nc1ccc(-c2nc3ccccc3s2)cc1	/	/	0	6	44*	-7
O=C(c1ccccc1F)N1CC[C@@H]2[C@H](CO)Nc3ccc(Br)cc3[C@@H]21	-1	0	0	-8	0	-4
CCOC(=O)c1cc(=O)[nH]c2ccccc12	/	/	0	/	43*	1
CC(C)C#Cc1ccc2c(c1)O[C@@H](CN(C)C(=O)CN(C)C)[C@@H](C)CN([C@@H](C)CO)S2(=O)=O	2	0	0	-6	-1	31*
CC=Cc1ccc2n(c1=O)C[C@@H]1[C@@H](CO)[C@H](C(=O)N[C@H](C)c3ccccc3)[C@H]2N1CC1CC1 (mixture of isomers)	-1	-1	0	-7	0	9
O=C(NCCc1ccccc1)C1C(=O)Nc2ccccc2C(=O)N1C1CCCCC1 (stereo not given)	/	207*	0	/	0	-12
CO[C@@H]1CN(C)C(=O)c2cc(NS(=O)(=O)c3ccccc3)ccc2OC[C@H](C)N(C(=O)NC(C)C)C[C@@H]1C	1	0	0	7	0	-3
O=C(C1CCCC1)N1CCC(CC2CC(c3cccc(Br)c3)=NO2)(C(=O)NCC2CCCCC2)CC1 (stereo not given)	-3	0	0	16	0	53*
ClC(Br)=C(n1cnc2ccccc21)n1cnc2ccccc21	6	/	/	90*	/	/
COc1ccc(NC(=O)CN(C)CCOc2ccc(Cl)cc2)cc1OC	5	0	0	1	0	47*
O=C(O)CC1=C(Nc2ccccc2)C(=O)N(c2ccccc2)C1c1ccc(F)cc1 (stereo not given)	-6	/	0	-1	43*	12
O=C(NCC[C@H]1CC[C@H](NS(=O)(=O)Cc2ccccc2)[C@H](CO)O1)C1CC1	0	0	0	1	0	4
COc1ccc(C(=O)NC(C(=O)NCc2ccccn2)C(C)C)cc1 (stereo not given)	0	/	/	136*	/	/
CCCCCCCCSC1=CC(=O)C(OC)=C(OC)C1=O	-3	1	1	-115	-1	71*
CSc1nc2c(c(=O)[nH]1)C(c1ccc(F)cc1)CC(=O)N2 (stereo not given)	/	0	0	/	43*	/
CCCC(=O)Nc1ccc2c(c1)OC[C@@H](C)N(C(=O)CC1CC1)C[C@H](C)[C@H](OC)CN(C)C2=O	-4	0	0	1	0	7
CCN1/C(=C\C(=S)Nc2ccccc2)Sc2ccccc21	-2	0	0	-29	44*	-3
CC(C)OC(=O)N(C)C[C@H]1OCc2cn(nn2)CCCC(=O)N([C@@H](C)CO)C[C@@H]1C	-1	0	0	-2	0	12
COCC(=O)N1C[C@@H](C)[C@H](OC)CN(C)C(=O)c2cc(NC(=O)C3CCC3)ccc2OC[C@@H]1C	-2	0	0	-9	0	23*
Cc1ccccc1C(=O)NC(=S)NCCN1CCOCC1	/	/	0	-5	/	/
COc1cccc(/C=C/C(=O)OCC(=O)Nc2ccc(N3CCOCC3)cc2)c1OC	/	/	0	/	44*	-10
SMILES	PglD inh	E-selectin induc	XiGFP reactiv	C2C12 statin	FGF22 binding	DENV2 CPE
CN(C)C(CNC(=O)c1cccs1)c1ccco1 (stereo not given)	3	/	0	-4	0	35*
CNC[C@H]1Oc2c(NS(=O)(=O)c3ccc(C)cc3)cccc2C(=O)N([C@@H](C)CO)C[C@@H]1C	5	0	0	6	0	-9
Cc1nc2cc(NS(=O)(=O)c3cccc(F)c3)ccc2s1	/	0	0	/	44*	8
Cc1noc(C)c1NC(=O)Nc1ccc2c(c1)CC(=O)N([C@H](C)CO)C[C@@H](C)[C@H](CN(C)Cc1ccncc1)O2	-11	/	0	7	0	?
C[C@@H]1CN([C@H](C)CO)C(=O)c2c(c3ccccc3n2C)-c2ccccc2CO[C@@H]1CN(C)S(=O)(=O)c1ccc(F)cc1	/	/	0	/	/	/
COC(=O)C[C@@H]1CC[C@@H]2[C@@H](COc3ccc(NC(=O)C4CC4)cc3C(=O)N2C)O1	5	0	0	-5	0	-4
c1ccc(-c2cn(C[C@H]3CC[C@@H]([C@@H]4CC[C@H](Cn5cc(-c6ccccn6)nn5)O4)O3)nn2)nc1	0	-1	0	10	0	-1
O=S(=O)(c1ccccc1)N1C[C@@H]2[C@H](c3ccccc31)[C@H](CO)N2Cc1ccccc1	2	0	0	2	0	19
C[C@H]1CN([C@@H](C)CO)C(=O)Cc2cc(NC(=O)Nc3ccc(C(F)(F)F)cc3)ccc2O[C@H]1CN(C)C(=O)Nc1ccc(F)cc1	1	0	-1	83*	0	5
CC(C)CC(c1nnnn1C1CCCCC1)N1CCN(c2ncccn2)CC1 (stereo not given)	0	12	/	-13	/	/
Cc1noc(C)c1NC(=O)NCC[C@@H]1CC[C@H](NC(=O)c2ccncc2)[C@H](CO)O1	-2	0	0	14	1	-1
COc1cc(C)c(/C=C(\C#N)C(=O)Nc2cccc(C)c2)cc1C(C)C	/	/	0	/	44*	2
COc1cccc(-c2ccc(C3[C@@H]4CN(C(=O)Cc5ccccc5)C[C@H]3N4)cc2)c1 (stereo not given in full)	/	0	0	/	/	-3
CC(C)NC(=O)N(C)C[C@@H]1Oc2c(cccc2N(C)C)C(=O)N(C)C[C@@H]1C	/	/	0	/	/	/
C[C@@H]1CN([C@H](C)CO)C(=O)c2cccc(NC(=O)NC3CCCCC3)c2O[C@H]1CN(C)CC1CCCCC1	2	0	-1	5	0	-5
Cc1ccccc1S(=O)(=O)N1[C@@H]2CNC[C@H]1C2c1ccc(/C=C/c2ccccc2)cc1 (stereo not given in full)	/	0	0	/	/	25*!
